Compounds with a hit are over-represented: about 1.9% of the library has one in this group of screens.
GRK2 inh = blocks RNA aptamer binding to human GRK2; P25098; bead flow cytometry, FAM-aptamer displacement from GRK2; inhibition of aptamer binding, % at 10 µM; actives 0.59% (n = 330,000);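 active = inhibition of aptamer binding above 40%, roughly 3 SD of noise, on plates passing a quality check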;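 also: median bead fluorescence of bound FAM aptamer so fluorescent compounds give negative values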
Rin1 Abl inh = blocks binding of human Rin1 to Abl; P00519+Q13671; TR-FRET Rin1/Abl binding, biochemical; inhibition, % at 7.35 µM; actives 0.4% (n = 360,000); AID 588664; in the data active = inhibition above about 5%, passing the limit was not always enough
SR-BI HDL uptake = blocks mouse SR-BI lipid uptake from DiI-HDL; Q61009; ldlA[mSR-BI] CHO cells, DiI-HDL uptake fluorescence, 3 h; inhibition, % at 12.5 µM; actives 0.96% (n = 320,000); AID 488896;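 active = mean replicate inhibition of at least 70% and a set share of replicates each scoring 70 or more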;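 also: 0% = median of neutral control wells and 100% = median of positive control wells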
Target sequence (Q61009 whole entry, looked up): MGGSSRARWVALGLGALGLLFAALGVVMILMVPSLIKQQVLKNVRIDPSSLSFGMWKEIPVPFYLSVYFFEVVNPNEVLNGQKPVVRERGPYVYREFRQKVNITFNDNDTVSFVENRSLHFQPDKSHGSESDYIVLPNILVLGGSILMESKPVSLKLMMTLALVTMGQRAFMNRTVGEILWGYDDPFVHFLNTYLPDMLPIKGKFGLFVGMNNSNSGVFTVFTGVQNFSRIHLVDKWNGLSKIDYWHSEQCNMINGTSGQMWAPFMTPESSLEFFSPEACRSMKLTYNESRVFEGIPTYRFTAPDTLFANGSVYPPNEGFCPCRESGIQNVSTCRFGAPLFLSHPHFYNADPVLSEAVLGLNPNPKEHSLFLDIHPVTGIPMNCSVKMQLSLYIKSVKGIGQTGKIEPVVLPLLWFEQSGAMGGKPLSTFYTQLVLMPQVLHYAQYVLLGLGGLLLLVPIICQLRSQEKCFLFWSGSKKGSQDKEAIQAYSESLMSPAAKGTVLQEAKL
SR-BI DiI-HDL act = activators of SR-BI mediated HDL lipid uptake; CHO ldlA[mSR-BI] cells, DiI-HDL uptake fluorescence, 3 h; 100 = double the neutral-control signal; activation, % at 12.5 µM; actives 0.096% (n = 320,000); AID 504775;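 active = mean replicate activation of at least 60% and every replicate at or above 60%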;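 also: 0% = median plate neutral-control signal and 100% = twice that signal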
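Material: SR-BI-overexpressing, LDLR-lacking CHO cells | Dosing: Single compound concentration, delivered by pin transfer | Probe or stimulus: Labelled HDL, 10 µg/mL | Signal: Bottom-read cell fluorescence after medium removal, ex 550/em 595 nm | Schedule: 3 h, 37 °C | Evaluation: HDL uptake via cellular fluorescence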
GRK2 CP1 = confirmation of human GRK2 inhibitors displacing RNA aptamer; actives 4% (n = 2,000); AID 504451; aptamer displacement, % at 10 µM; bead-bound GRK2, FAM-aptamer displacement, flow cytometry; shares compounds with GRK2 inh;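 active = aptamer displacement above 40%, near three times the noise of non-fluorescent compounds, on plates passing quality checks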;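 also: negative values mostly reflect intrinsic compound fluorescence rather than true enhancement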
FAM quench CP1 = counter-screen for GRK2 aptamer inhibitors: fluorescent aptamer quenchers; shares compounds with GRK2 inh; Carboxyfluorescein RNA aptamer on beads, flow cytometry quenching; hits give low values; fluorescence response (% of DMSO), % at 10 µM; 2,000 tested, under 10 active; AID 504580;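 active = compounds that quench the bead-bound fluorescent RNA probe, cutting fluorescence to under half of the solvent control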;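 also: counterscreen run without GRK2 so only probe quenching by compound is measured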
GRK2 confirm 2 = human GRK2 inhibition confirmation, cherry pick 2. inhibition of aptamer binding, % at 10 µM. bead-bound GRK2, FAM-aptamer displacement, flow cytometry. shares compounds with GRK2 inh. 360 tested, under 10 active. AID 504782;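 active = inhibition of aptamer binding above 40%, about triple the noise seen with nonglowing compounds, on plates passing quality control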;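 also: negative values mostly come from compounds that fluoresce themselves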
FAM quench SP = counter-screen for GRK2 binding hits: quenchers of fluorescent RNA aptamer; AID 588494; carboxyfluorescein RNA aptamer beads, flow cytometry quenching; hits give low values; shares compounds with GRK2 inh; 360 tested, under 10 active; fluorescence response vs DMSO, % at 10 µM;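 active = response vs DMSO under 50%, meaning signal dropped by over half, treated as fluorescence quencher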;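 also: labelled aptamer on streptavidin beads without GRK2 as a quench counter-screen; 100% = bead fluorescence of DMSO wells and lower means quenching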
An asterisk follows results filed as active; / = no result given.

SMILES	GRK2 inh	Rin1 Abl inh	SR-BI HDL uptake	SR-BI DiI-HDL act	GRK2 CP1	FAM quench CP1	others
Cc1[nH]n(-c2ccccc2)c(=O)c1C(=O)c1ccc([N+](=O)[O-])cc1	2	-2	-2	2	/	/
CC(N=C1NS(=O)(=O)c2ccccc21)C(=O)OCC(=O)N(C)C1CCS(=O)(=O)C1 (stereo not drawn)	0	0	-19	19	/	/
Cn1cnc(Sc2ncnc3nc[nH]c23)c1[N+](=O)[O-]	96*	-3	/	/	-1	94
O=C(Cc1ccccc1)NS(=O)(=O)c1ccc(N=NN2CCOCC2)cc1	26	0	-17	17	-3	99
COc1ccc(C(=O)OCC(=O)Nc2cccc(S(=O)(=O)NC3=NCCCCC3)c2)cc1[N+](=O)[O-]	/	1	19	-19	/	/
CCCCN(C(=O)C1CCN(C(=O)c2ccccc2C)CC1)c1c(N)n(CCCC)c(=O)[nH]c1=O	0	-1	-22	22	/	/
CCOC(=O)c1cc(CN2CCOCC2)oc1-c1ccccc1	69*	0	-7	7	2	95
CCOc1ccc2nc(NC(=O)CCn3cccc3)sc2c1	34	-1	48	-46	3	98
COc1ccc(Cl)cc1NC(=O)CNCc1cccs1	0	5	37	-37	/	/
O=C(NC1CCN(C(=O)c2cccc([N+](=O)[O-])c2)CC1)c1ccccc1	98*	1	2	-2	0	100
Clc1ccc(C2=NCCn3nc4ccccc4c32)cc1	4	2	24	-24	/	/
Cc1ccc(NC(=O)c2ccc3c(=O)n4c(nc3c2)CCC4)cc1F	0	3	51	-51	/	/
O/C(=C\Sc1nnc(Cc2ccccc2)o1)c1ccc(F)cc1	49*	-2	-12	12	/	94
CCOCCCNC(=O)CS(=O)(=O)Cc1nc(-c2cccc(OC)c2)oc1C	56*	-1	6	-6	2	100
O=C(NCc1ccccc1Cl)c1cccc(NC(=O)c2ccccc2)c1	0	-4	5	-5	2	122
O=C(COC(=O)/C=C/c1cccc(F)c1)NC1CCCCC1	/	-2	/	/	/	/
COc1cc(OC)c(C2=NOC(C(=O)O)C2)cc1Cl (stereo not drawn)	2	-2	2	-2	/	/	GRK2 confirm 2=-26;FAM quench SP=100
O=C(COc1ccc(/C=N/NC(=O)c2ccncc2)cc1)Nc1ccccc1	95*	1	/	/	-3	100
CC[C@@H](C)[C@@H]1CN([C@@H](C)CN2CCC[C@H]2CN2C(N)=NC[C@H]2CC(C)C)C(=N)N1CCc1ccc(Cl)c(Cl)c1	84*	4	-18	18	/	/	GRK2 confirm 2=-81;FAM quench SP=99
O=c1[nH]c(Nc2ccccc2)cc2cc(Br)ccc12	0	-1	22	-22	/	/
CCN(CC)c1ccc(NC(=O)Cn2nnc(-c3cccc(OC)c3OC)n2)c(C)c1	95*	-2	20	-20	1	96
COc1cccc(/C=N/NC(=S)NC2CC3CC2C2C=CCC32)c1O (stereo not drawn)	1	-2	51	-51	/	/
CCOC(=O)N1CCN(C(=O)c2noc3c2COc2ccccc2-3)CC1	0	0	-8	8	/	/
Cc1cccc(-c2nc(CN3CCCC(C(=O)NC4CCCCCC4)C3)c(C)o2)c1 (stereo not drawn)	3	3	6	-6	-4	103
O=C(NCc1cccnc1)c1cc(C2CCCN(S(=O)(=O)c3cccc4cccnc34)C2)on1 (stereo not drawn)	/	0	/	/	/	/
SMILES	GRK2 inh	Rin1 Abl inh	SR-BI HDL uptake	SR-BI DiI-HDL act	GRK2 CP1	FAM quench CP1	others
C=CCn1c(SCC(=O)Nc2cc(C)on2)nnc1-c1ccncc1	/	-1	/	/	/	/
O=C(O)CC/C(=C\c1ccc(N2CCCC2)c([N+](=O)[O-])c1)c1nc2ccccc2s1	71*	2	27	-27	-5	100
Cc1ccc(NC(=O)c2ccccc2Cl)c(Cl)c1	1	-1	23	-23	/	/
CCCCc1c(O)nc(SCC(=O)O)[nH]c1=O	1	-1	-24	24	/	/
COc1ccc(N2Cc3cccc(C(=O)O)c3C2=O)cc1	61*	-4	-13	12	32	97
CCn1cc(CN2CCc3c([nH]c4ccccc34)C2c2ccc(F)c(OC)c2)c(C)n1 (stereo not drawn)	0	1	28	-28	/	/
COC(=O)[C@H](Cc1ccccc1)NC(=O)C1(OC(C)=O)CC(OC(C)=O)C(OC(C)=O)C(OC(C)=O)C1 (stereo partly drawn)	63*	1	-4	4	5	94
Cn1c(SCc2cccc(F)c2)nnc1-c1ccccn1	58*	2	-10	10	-2	100
O=S(=O)(NCc1ccc(F)cc1)c1ccc(-c2cnc(C3CC3)o2)cc1	51*	1	-8	8	6	99
O=C(Nc1ccc2c(c1)OCO2)c1cc(C2CCCCN2S(=O)(=O)Cc2ccccc2)on1 (stereo not drawn)	/	-4	/	/	/	/
Cc1cn([C@H]2C[C@H](O)[C@@H](/C=C/C(=O)NCCC(C)C)O2)c(=O)[nH]c1=O	/	0	/	/	/	/
Cn1ccnc1C(OC(=O)c1ccccc1)C(F)(F)F (stereo not drawn)	6	1	-6	6	2	94
CCCOC(=O)CSc1nc(N2CCOCC2)c2c(c1C#N)CC(C)(C)OC2	0	4	-10	10	/	/
Cn1c(=O)c2c(nc(CN3CCN(C(=O)c4ccco4)CC3)n2Cc2ccc(Cl)cc2)n(C)c1=O	3	-2	0	0	/	/
NS(=O)(=O)c1ccc(CNC(=O)c2cc(-c3ccccc3)nc3ccccc23)cc1	0	-3	/	/	/	/
CSc1ccc(C(=O)C2CCCN(C(=O)c3nonc3C)C2)cc1 (stereo not drawn)	0	-5	-2	2	/	/
COc1ccc(/C=C/C(=O)c2cccc(-n3cnnn3)c2)cc1O	98*	0	11	-11	0	100
O=C(c1cc(C2CCCCN2S(=O)(=O)c2ccc(F)cc2F)on1)N1CCOCC1 (stereo not drawn)	/	2	/	/	/	/
Cc1cc(Br)ccc1SCC(=O)OCC(=O)NCc1ccco1	52*	2	2	-2	25	100
COc1ccc(OCC(=O)N2CCN(c3nnc(-c4ccc(C)cc4)c4ccccc34)CC2)cc1	54*	0	77*	-77	1	91
CCOC(=O)CCCCCC(=O)Nc1ccc2c(c1)C(=O)N([C@@H](C)CO)C[C@H](C)[C@H](CN(C)C(=O)Nc1ccc(F)cc1)OCCCC[C@H](C)O2	/	2	/	/	/	/
COc1ccc(CC(=O)N(Cc2ccccc2)c2cccc(C)c2)cc1OC	100*	1	-16	16	/	/	GRK2 confirm 2=5;FAM quench SP=99
Cc1cc(C)cc(OCC(=O)OCC(=O)c2cc(C)n(C3CC3)c2C)c1	39	3	6	-6	7	101
COc1ccc(C2C3C=CCC(c4cccc(-c5ccc(C)cc5)c4)C3C(=O)N2Cc2ccccc2)cc1Cl (stereo not drawn)	3	2	12	-12	-3	97

Source: PubChem BioAssay (several laboratories)
